Laboratory results: ChEMBL document CHEMBL5661979, “Pharmacological inhibition of BMK1 suppresses tumor growth through promyelocytic leukemia protein” (Cancer Cell, 2010)

Experiments:
[1] = Inhibition of NEK6/7 in human HeLa cells lysate at 50 uM pre incubated for 15 mins followed by ADP acyl phosphate probe addition and measured after 10 mins by LC-MS/MS analysis relative to control; settings: 25 min, condition cancer
[2] = target: Mitogen-activated protein kinase 14 (Homo sapiens, UniProt Q16539); experiment: Inhibition of p38a in human HeLa cells lysate at 10 uM pre incubated for 15 mins followed by ATP acyl phosphate probe addition and measured after 10 mins by LC-MS/MS analysis relative to control; type: subcellular; settings: time 25.0 min
[3] = target: PKC alpha and beta-2 (Homo sapiens, UniProt P17252+P05771); experiment: Inhibition of PKCalpha/beta in human HeLa cells lysate at 50 uM pre incubated for 15 mins followed by ATP acyl phosphate probe addition and measured after 10 mins by LC-MS/MS analysis relative to control; type: subcellular; settings: time 25.0 min
[4] = target: Dual specificity mitogen-activated protein kinase kinase 6 (Homo sapiens, UniProt P52564); experiment: Inhibition of MAP2K6 in human HeLa cells lysate pre incubated for 15 mins followed by ADP acyl phosphate probe addition and measured after 10 mins by LC-MS/MS analysis; type: subcellular
[5] = Inhibition of SRC/FYN/YES in human HeLa cells lysate pre incubated for 15 mins followed by ATP acyl phosphate probe addition and measured after 10 mins by LC-MS/MS analysis; type: subcellular
[6] = target: T1, EKC/KEOPS complex subunit TP53RK (Homo sapiens) (UniProt Q96S44); experiment: Inhibition of PRPK in human HeLa cells lysate at 2 uM pre incubated for 15 mins followed by ADP acyl phosphate probe addition and measured after 10 mins by LC-MS/MS analysis relative to control; type: subcellular; settings: time 25.0 min
T1 sequence (whole entry): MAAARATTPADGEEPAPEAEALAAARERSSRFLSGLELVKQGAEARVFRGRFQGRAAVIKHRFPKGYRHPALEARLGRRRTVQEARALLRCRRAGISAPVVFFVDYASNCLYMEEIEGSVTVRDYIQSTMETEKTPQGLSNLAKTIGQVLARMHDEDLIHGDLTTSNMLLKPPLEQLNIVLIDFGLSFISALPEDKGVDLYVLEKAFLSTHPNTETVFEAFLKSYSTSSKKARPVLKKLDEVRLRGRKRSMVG

[7] = target: Interferon-induced, double-stranded RNA-activated protein kinase (Homo sapiens, UniProt P19525); experiment: Inhibition of PKR in human HeLa cells lysate at 2 uM pre incubated for 15 mins followed by ADP acyl phosphate probe addition and measured after 10 mins by LC-MS/MS analysis relative to control; type: subcellular; settings: time 25.0 min
[8] = Toxicity in C57Bl/6 mouse assessed as effect on alkaline phosphatase level at 50 mg/kg, ip for 14 days (reference value: 51 U/L); type: organism-based; settings: in vivo, 336 h, time 14 day
[9] = target: Serine/threonine-protein kinase ATR (Homo sapiens, UniProt Q13535); experiment: Inhibition of ATR in human HeLa cells lysate pre incubated for 15 mins followed by ATP acyl phosphate probe addition and measured after 10 mins by LC-MS/MS analysis; type: subcellular
How it was run: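 KiNativ-type profiling in HeLa lysate (5 mg/mL total protein). Lysate preincubated 15 min with inhibitor at 50, 10, 2, 0.8 or 0 μM, then ATP or ADP acylphosphate probe added (5 μM final) for 10 min. Reaction stopped with urea and analysed by targeted MS, using up to four fragment ions per kinase peptide-probe conjugate. % inhibition calculated against untreated lysate. Duplicate reactions.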

[10] = target: Dual specificity mitogen-activated protein kinase kinase 7 (Homo sapiens, UniProt O14733); experiment: Inhibition of MAP2K7 in human HeLa cells lysate pre incubated for 15 mins followed by ADP acyl phosphate probe addition and measured after 10 mins by LC-MS/MS analysis; type: subcellular
[11] = target: eIF-2-alpha kinase GCN2 (Homo sapiens, UniProt Q9P2K8); experiment: Inhibition of GCN2 in human HeLa cells lysate at 10 uM pre incubated for 15 mins followed by ATP acyl phosphate probe addition and measured after 10 mins by LC-MS/MS analysis relative to control; type: subcellular; settings: time 25.0 min
[12] = target: Interleukin-1 receptor-associated kinase 1 (Homo sapiens, UniProt P51617); experiment: Inhibition of IRAK1 in human HeLa cells lysate at 2 uM pre incubated for 15 mins followed by ATP acyl phosphate probe addition and measured after 10 mins by LC-MS/MS analysis relative to control; type: subcellular; settings: time 25.0 min
[13] = target: Serine/threonine-protein kinase MRCK beta (Homo sapiens, UniProt Q9Y5S2); experiment: Inhibition of MRCKB in human HeLa cells lysate pre incubated for 15 mins followed by ATP acyl phosphate probe addition and measured after 10 mins by LC-MS/MS analysis; type: subcellular
[14] = target: Cyclin-G-associated kinase (Homo sapiens) (UniProt O14976); experiment: Inhibition of GAK (unknown origin) assessed as remaining activity at 10 uM by ATP-competition binding assay relative to control
[15] = target: Ribosomal protein S6 kinase beta-1 (Homo sapiens, UniProt P23443); experiment: Inhibition of P70S6K in human HeLa cells lysate at 2 uM pre incubated for 15 mins followed by ATP acyl phosphate probe addition and measured after 10 mins by LC-MS/MS analysis relative to control; type: subcellular; settings: time 25.0 min
[16] = target: Serine/threonine-protein kinase WNK1 (Homo sapiens, UniProt Q9H4A3); experiment: Inhibition of Wnk1 in human HeLa cells lysate pre incubated for 15 mins followed by ATP acyl phosphate probe addition and measured after 10 mins by LC-MS/MS analysis; type: subcellular
[17] = target: Glycogen synthase kinase-3 beta (Homo sapiens, UniProt P49841); experiment: Inhibition of GSK3B isoform 2 in human HeLa cells lysate pre incubated for 15 mins followed by ADP acyl phosphate probe addition and measured after 10 mins by LC-MS/MS analysis; type: subcellular
[18] = target: Serine/threonine-protein kinase Nek1 (Homo sapiens) (UniProt Q96PY6); experiment: Inhibition of NEK1 in human HeLa cells lysate at 50 uM pre incubated for 15 mins followed by ATP acyl phosphate probe addition and measured after 10 mins by LC-MS/MS analysis relative to control; type: subcellular; settings: time 25.0 min
[19] = Inhibition of CDK5/PRKX/PRKY in human HeLa cells lysate pre incubated for 15 mins followed by ADP acyl phosphate probe addition and measured after 10 mins by LC-MS/MS analysis; type: subcellular
How it was run: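 KiNativ profiling in HeLa lysate (5 mg/mL total protein). Lysate incubated 15 min with inhibitor at 50, 10, 2, 0.8 or 0 μM. ATP or ADP acylphosphate probe then added (5 μM final) and reacted 10 min. Reaction stopped with urea and analysed by targeted MS, using up to four fragment ions per kinase peptide-probe conjugate. % inhibition taken against untreated lysate. Run in duplicate.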

[20] = target: Dual specificity protein kinase CLK3 (Homo sapiens, UniProt P49761); experiment: Inhibition of CLK3 in human HeLa cells lysate pre incubated for 15 mins followed by ADP acyl phosphate probe addition and measured after 10 mins by LC-MS/MS analysis; type: subcellular
[21] = target: 1-phosphatidylinositol 3-phosphate 5-kinase (Homo sapiens, UniProt Q9Y2I7); experiment: Inhibition of PIP5K3 in human HeLa cells lysate pre incubated for 15 mins followed by ATP acyl phosphate probe addition and measured after 10 mins by LC-MS/MS analysis; type: subcellular

Interleukin-1 receptor-associated kinase 1, sequence (P51617 whole entry, looked up): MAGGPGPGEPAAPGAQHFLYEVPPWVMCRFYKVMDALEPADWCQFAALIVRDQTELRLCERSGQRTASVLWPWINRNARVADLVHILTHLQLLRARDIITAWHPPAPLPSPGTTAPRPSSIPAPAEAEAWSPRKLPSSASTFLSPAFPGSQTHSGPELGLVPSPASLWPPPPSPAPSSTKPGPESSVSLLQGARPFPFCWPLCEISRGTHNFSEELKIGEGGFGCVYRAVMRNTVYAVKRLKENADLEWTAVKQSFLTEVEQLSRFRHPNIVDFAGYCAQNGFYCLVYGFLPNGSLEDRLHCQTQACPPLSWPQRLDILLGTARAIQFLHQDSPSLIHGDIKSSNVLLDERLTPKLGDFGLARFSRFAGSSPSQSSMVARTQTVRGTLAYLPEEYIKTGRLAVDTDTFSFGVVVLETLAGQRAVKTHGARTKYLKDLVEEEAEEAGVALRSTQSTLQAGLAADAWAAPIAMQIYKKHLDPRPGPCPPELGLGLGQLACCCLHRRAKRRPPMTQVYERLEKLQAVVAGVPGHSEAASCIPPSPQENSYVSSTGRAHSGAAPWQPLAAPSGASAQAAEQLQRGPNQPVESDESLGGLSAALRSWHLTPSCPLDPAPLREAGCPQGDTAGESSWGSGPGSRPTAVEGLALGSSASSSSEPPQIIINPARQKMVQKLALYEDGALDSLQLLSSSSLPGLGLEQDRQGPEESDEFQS
Glycogen synthase kinase-3 beta, sequence (P49841 whole entry, canonical isoform): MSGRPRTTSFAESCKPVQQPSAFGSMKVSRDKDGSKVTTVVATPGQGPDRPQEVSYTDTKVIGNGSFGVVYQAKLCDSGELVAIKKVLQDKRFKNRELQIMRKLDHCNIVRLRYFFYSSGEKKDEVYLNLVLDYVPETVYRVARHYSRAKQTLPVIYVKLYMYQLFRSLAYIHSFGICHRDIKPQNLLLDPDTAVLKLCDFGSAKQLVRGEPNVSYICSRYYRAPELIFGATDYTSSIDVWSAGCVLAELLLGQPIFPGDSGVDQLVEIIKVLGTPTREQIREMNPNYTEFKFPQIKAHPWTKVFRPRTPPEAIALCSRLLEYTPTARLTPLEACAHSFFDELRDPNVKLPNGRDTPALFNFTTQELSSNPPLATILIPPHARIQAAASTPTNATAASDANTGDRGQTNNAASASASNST
Serine/threonine-protein kinase ATR, sequence (Q13535 whole entry, the tested form may be a part): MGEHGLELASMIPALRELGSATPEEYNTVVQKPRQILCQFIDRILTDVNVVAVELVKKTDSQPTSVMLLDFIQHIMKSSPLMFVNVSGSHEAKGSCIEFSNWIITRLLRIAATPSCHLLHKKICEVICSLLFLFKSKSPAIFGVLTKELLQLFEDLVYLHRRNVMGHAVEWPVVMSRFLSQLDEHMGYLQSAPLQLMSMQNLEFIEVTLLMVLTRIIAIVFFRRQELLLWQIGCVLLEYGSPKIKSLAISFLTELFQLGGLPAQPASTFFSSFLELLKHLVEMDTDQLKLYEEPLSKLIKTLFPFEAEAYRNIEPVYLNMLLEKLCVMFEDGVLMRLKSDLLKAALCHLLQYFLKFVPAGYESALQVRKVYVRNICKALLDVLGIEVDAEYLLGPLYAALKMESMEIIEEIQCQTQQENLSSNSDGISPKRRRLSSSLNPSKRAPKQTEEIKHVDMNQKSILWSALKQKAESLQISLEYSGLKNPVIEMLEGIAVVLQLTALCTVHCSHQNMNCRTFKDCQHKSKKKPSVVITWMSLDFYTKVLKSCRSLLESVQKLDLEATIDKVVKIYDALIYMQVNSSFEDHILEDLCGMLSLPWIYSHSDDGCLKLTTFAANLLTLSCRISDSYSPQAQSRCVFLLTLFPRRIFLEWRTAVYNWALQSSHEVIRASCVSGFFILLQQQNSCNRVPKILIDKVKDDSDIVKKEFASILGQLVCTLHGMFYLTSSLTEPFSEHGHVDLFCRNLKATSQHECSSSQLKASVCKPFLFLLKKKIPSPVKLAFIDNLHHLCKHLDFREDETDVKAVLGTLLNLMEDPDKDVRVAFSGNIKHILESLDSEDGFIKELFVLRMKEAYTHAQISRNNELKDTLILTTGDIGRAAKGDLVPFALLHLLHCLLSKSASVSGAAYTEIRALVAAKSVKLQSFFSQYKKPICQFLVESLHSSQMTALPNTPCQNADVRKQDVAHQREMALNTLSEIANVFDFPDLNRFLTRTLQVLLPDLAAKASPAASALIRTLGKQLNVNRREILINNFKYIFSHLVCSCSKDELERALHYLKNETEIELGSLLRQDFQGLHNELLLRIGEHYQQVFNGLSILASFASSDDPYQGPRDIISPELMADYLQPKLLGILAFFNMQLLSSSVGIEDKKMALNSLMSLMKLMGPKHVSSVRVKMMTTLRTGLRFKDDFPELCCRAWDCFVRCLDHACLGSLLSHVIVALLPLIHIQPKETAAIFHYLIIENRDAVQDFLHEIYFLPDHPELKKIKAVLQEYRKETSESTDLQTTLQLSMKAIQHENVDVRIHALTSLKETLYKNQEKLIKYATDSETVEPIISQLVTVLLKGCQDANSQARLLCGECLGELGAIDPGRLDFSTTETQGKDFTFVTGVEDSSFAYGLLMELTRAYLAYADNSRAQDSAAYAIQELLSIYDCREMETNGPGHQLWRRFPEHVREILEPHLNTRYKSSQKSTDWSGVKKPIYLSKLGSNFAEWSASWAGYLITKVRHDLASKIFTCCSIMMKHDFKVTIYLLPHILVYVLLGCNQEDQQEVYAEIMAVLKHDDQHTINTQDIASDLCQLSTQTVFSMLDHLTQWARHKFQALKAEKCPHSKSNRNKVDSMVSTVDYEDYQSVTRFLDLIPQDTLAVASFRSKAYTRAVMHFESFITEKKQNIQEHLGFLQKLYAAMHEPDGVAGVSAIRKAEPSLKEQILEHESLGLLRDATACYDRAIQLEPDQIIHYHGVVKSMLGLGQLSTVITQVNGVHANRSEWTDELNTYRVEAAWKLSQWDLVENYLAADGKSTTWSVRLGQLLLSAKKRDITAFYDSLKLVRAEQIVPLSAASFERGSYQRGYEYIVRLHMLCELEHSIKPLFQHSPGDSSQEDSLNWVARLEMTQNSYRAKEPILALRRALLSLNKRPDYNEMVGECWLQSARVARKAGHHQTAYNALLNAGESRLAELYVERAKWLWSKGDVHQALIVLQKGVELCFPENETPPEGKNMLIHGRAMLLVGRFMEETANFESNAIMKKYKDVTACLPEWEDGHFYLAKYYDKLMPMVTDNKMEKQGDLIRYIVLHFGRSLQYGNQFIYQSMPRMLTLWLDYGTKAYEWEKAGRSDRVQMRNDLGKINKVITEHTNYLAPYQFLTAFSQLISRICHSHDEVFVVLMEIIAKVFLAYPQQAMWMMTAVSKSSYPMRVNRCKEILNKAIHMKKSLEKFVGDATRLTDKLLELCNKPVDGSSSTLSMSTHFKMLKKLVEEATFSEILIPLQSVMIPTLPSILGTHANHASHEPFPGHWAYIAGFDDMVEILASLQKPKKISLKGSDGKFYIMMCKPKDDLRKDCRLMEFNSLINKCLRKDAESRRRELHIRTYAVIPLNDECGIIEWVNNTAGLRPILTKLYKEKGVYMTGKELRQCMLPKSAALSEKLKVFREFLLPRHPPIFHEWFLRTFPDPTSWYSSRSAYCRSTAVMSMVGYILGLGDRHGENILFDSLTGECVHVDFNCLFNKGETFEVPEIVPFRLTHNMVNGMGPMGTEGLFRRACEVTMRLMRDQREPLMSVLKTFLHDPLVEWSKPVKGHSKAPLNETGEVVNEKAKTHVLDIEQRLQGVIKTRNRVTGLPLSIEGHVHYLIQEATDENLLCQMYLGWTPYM
Dual specificity protein kinase CLK3, sequence (P49761 whole entry): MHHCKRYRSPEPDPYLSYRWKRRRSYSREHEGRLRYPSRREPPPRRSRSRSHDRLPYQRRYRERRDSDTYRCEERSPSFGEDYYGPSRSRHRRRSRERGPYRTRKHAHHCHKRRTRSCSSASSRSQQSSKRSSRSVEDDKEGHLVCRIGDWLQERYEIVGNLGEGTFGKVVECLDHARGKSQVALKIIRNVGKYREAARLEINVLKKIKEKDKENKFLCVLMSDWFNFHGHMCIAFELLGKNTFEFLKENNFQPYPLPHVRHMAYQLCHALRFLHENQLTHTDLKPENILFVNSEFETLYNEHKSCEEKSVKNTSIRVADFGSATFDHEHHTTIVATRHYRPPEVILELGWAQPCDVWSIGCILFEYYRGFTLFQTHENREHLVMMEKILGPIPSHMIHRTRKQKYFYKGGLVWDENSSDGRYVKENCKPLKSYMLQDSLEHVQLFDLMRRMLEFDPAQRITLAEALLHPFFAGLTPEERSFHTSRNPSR
Interferon-induced, double-stranded RNA-activated protein kinase, sequence (P19525 whole entry): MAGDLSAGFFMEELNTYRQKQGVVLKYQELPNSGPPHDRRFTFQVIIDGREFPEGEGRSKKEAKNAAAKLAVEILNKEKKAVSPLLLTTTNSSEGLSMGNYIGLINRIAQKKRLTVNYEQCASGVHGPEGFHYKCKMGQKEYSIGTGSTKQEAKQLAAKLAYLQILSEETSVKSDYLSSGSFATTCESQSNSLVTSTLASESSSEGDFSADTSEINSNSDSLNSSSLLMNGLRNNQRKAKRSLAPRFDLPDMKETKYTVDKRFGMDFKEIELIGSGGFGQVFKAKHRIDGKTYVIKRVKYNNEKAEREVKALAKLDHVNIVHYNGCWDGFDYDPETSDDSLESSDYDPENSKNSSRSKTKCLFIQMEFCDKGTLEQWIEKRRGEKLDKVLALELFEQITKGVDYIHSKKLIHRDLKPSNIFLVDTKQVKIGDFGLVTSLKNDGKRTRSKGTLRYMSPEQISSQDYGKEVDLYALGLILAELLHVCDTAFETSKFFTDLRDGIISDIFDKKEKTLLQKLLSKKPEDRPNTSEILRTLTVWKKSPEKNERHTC

## CCOc1cc(N2CCC(O)CC2)ccc1Nc1ncc2c(n1)N(C)c1ccccc1C(=O)N2C
[1]
  inhibition at 50 µM: 5.6%
[2]
  inhibition: -4%
[3]
  inhibition: 14.4%
[4]
  IC50: > 50 µM
[5]
  IC50: > 50 µM
[6]
  inhibition: 23.1%
[7]
  inhibition: 8.4%
[8]
  Activity: 235 U/L
[9]
  IC50: > 50 µM
[10]
  IC50: > 50 µM
[11]
  inhibition: -0.6%
[12]
  inhibition: 2.6%
[13]
  IC50: > 50 µM
[14]
  Activity: 31%
[15]
  inhibition: 7%
[16]
  IC50: > 50 µM
[17]
  IC50: > 50 µM
[18]
  inhibition: -3.8%
[19]
  IC50: > 50 µM
[20]
  IC50: > 50 µM
[21]
  IC50: > 50 µM
